Test results as given in paper PMC8929370 (Pharmacology Research & Perspectives, 2022).

Key:
[1] = target: human CB1 (hCB1) receptor (Homo sapiens, UniProt P21554); format: binding; settings: for Rank order (affinity): rank of pKi among EG-018 and 13 analogues
human CB1 [2] = target: T1, human CB1 (Homo sapiens, UniProt P21554); assay: [35S]GTPγS binding in P2 membranes of HEK293 cells expressing hCB1; format: biochemical; settings: for Rank order efficacy: [35S]-GTPγS efficacy ranking; for Emax: read-out: E MAX (±SEM), %
human CB1 [3] = target: T1, human CB1; assay: Inhibition of FSK-stimulated cAMP; format: cell-based; settings: for Emax: HEK293, read-out: E MAX (±SEM), %; for Rank order efficacy: cAMP inhibition efficacy ranking
human CB1 [4] = target: T1, human CB1; assay: Phospho-ERK AlphaLISA assay in 3HA-hCB1 HEK cells; format: cell-based; settings: 10 µM alone
Summary of the method: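 3HA-hCB1 HEK cells were plated at 2.5e4/well on poly-D-lysine-coated plates and serum-starved overnight after ~24 h in serum-free high-glucose DMEM with 1 mg/ml BSA. Drugs were made at 2x, prewarmed and dispensed in a 37°C waterbath, staggered so all stimulations ended together. The time course used 31.6 µM. Cells were lysed on ice and pERK read by AlphaLISA SureFire Ultra, in technical duplicate or quadruplicate.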

human CB1 (hCB1) receptor, sequence (P21554 whole entry): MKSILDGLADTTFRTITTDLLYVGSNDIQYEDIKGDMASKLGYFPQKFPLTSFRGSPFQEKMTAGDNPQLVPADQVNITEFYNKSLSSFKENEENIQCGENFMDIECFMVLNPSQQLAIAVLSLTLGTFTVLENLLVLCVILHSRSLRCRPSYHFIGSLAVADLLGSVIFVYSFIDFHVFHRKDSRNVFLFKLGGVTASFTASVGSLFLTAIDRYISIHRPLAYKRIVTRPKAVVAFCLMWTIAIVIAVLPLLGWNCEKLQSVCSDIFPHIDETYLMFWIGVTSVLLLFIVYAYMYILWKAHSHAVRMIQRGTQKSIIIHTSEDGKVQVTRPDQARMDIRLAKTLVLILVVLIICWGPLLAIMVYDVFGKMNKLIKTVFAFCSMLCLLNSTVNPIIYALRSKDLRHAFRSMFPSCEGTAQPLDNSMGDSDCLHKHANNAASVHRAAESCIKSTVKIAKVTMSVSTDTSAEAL
T1 sequence (P21554 whole entry): as above

Row | SMILES | Ki [1] [nM] | Rank order (affinity) [1] | EC50 (human CB1 [2]) [nM] | Rank order efficacy (human CB1 [2]) | Emax (human CB1 [2]) [%] | EC50 (human CB1 [3]) [nM] | Emax (human CB1 [3]) [%] | Rank order efficacy (human CB1 [3]) | right-shift in the potency of the CP55940 response (cAMP) (human CB1 [3]; 10 µM antagonist, E MAX not reduced) | agonist response in pERK by compound alone (human CB1 [4]) | inverse agonism in cAMP assay (human CB1 [3]; concentration-response, compared to SR141716A)
1 | O=C(c1ccc2c(c1)c1ccccc1n2CCCCCO)c1cccc2ccccc12 [Compound 045] | 166 | 9 | 257 | 12 | 81.9 | 148 | 34.9 | 9 |  |  | 
2 | O=C(c1ccc2c(c1)c1ccccc1n2CCN1CCOCC1)c1cc2ccccc2o1 [Compound 146, 1-Benzofuran-2-yl(9-(2-(morpholin-4-yl)ethyl)-9H-carbazol-3-yl)methanone] | 295 | 11 |  |  |  | 355 | 38.5 | 8 |  |  | 
3 | Cc1ccc(C(=O)c2ccc3c(c2)c2ccccc2n3CCN2CCOCC2)c2ccccc12 [Compound 141, (9-(2-(Morpholin-4-yl)ethyl)-9H-carbazol-3-yl)(4-methylnaphthalen-1-yl)methanone] | 148 | 8 | 355 | 8 | 106 | 83.2 | 38.7 | 7 |  |  | 
4 | O=C(c1ccc2c(c1)c1ccccc1n2CCN1CCOCC1)c1ccnc2ccccc12 [Compound 157, (9-(2-(Morpholin-4-yl)ethyl)-9H-carbazol-3-yl)(quinoline-4-yl)methanone] | 589 | 13 | 257 | 10 | 88.2 | 91.2 | 13.1 | 14 | approximately 1 log unit | not driving an agonist response in pERK | 
5 | O=C(NN1CCCCC1)c1nn(-c2ccc(Cl)cc2Cl)c2c1CCCc1cc(Cl)ccc1-2 [NESS‐0327, reference compound] |  |  |  |  |  |  |  |  |  |  | approximately equivalent inverse agonism to SR141716A
6 | O=C(c1ccc2c(c1)c1ccccc1n2CCN1CCOCC1)c1cc2ccccc2[nH]1 [Compound 142, (9-(2-(Morpholin-4-yl)ethyl)-9H-carbazol-3-yl)(1H-indol-2-yl)methanone] |  | 14 | 6170 | 6 | 123 | 1200 | 31.5 | 13 |  |  | 
